Where only a bound is given, the exact number is not on record here.

Test system in one data set: not listed separately
Nature of the data set: Selectivity index, ratio of CC50 for cytotoxicity against Balb/c mouse peritoneal macrophages to IC50 for antileishmanial activity against Leishmania amazonensis MHOM/BR/77/LTB0016 promastigotes. The class given is toxicity. To be noted: read-out: Ratio CC50/IC50. In short, it runs like this:
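SI calculated as macrophage CC50 divided by promastigote IC50. Both values come from 72 h assays: macrophages in RPMI at 37 °C and promastigotes in Schneider's medium at 26 °C with resazurin read-out.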
As to `COc1cc(CC2(C)CC(S(=O)(=O)c3ccc(F)cc3)=C(c3ccc(/C(N)=N/O)cc3)O2)cc(OC)c1OC` (stereo not given), the selectivity ratio is 2.

As for `CC1(Cc2ccc(-c3ccccc3)cc2)CC(S(=O)(=O)c2ccc(F)cc2)=C(c2ccc(/C(N)=N/O)cc2)O1` (stereo not given), the selectivity ratio is 2.3.

In the case of `CC1(Cc2ccccc2)CC(S(=O)(=O)c2ccc(F)cc2)=C(c2ccc(/C(N)=N/O)cc2)O1` (stereo not given), the selectivity ratio turned out to be 18.9.

`N/C(=N\O)c1ccc(C2=C(S(=O)(=O)c3ccc(F)cc3)CC3(CCCCC3)O2)cc1`: the selectivity ratio was found to be 1.9.

In the case of `COc1ccc(CC2(C)CC(S(=O)(=O)c3ccc(F)cc3)=C(c3ccc(/C(N)=N/O)cc3)O2)cc1` (stereo not given), the selectivity ratio is above 4.2.

Consider `Cc1ccc(CC2(C)CC(S(=O)(=O)c3ccc(F)cc3)=C(c3ccc(/C(N)=N/O)cc3)O2)cc1` (stereo not given), for which the selectivity ratio turned out to be 2.3.

`CC1(Cc2ccccc2Br)CC(S(=O)(=O)c2ccc(F)cc2)=C(c2ccc(/C(N)=N/O)cc2)O1` (stereo not given): the selectivity ratio came out at 12.

Turning to `CC1(Cc2cccc([N+](=O)[O-])c2)CC(S(=O)(=O)c2ccc(F)cc2)=C(c2ccc(/C(N)=N/O)cc2)O1` (stereo not given), the selectivity ratio amounted to 7.5.

`CCC1(CC)CC(S(=O)(=O)c2ccc(F)cc2)=C(c2ccc(/C(N)=N/O)cc2)O1`: the selectivity ratio came to 3.

Regarding `CC1(Cc2ccccc2C(F)(F)F)CC(S(=O)(=O)c2ccc(F)cc2)=C(c2ccc(/C(N)=N/O)cc2)O1` (stereo not given), the selectivity ratio amounted to 21.9.

For the molecule `CC1(Cc2ccccc2)CC(S(=O)(=O)c2ccc(F)cc2)=C(c2cccc(/C(N)=N/O)c2)O1` (stereo not given), the selectivity ratio was above 2.7.

For `N=C(N)c1ccc(OCCCCCOc2ccc(C(=N)N)cc2)cc1` [PENTAMIDINE], the selectivity ratio stood at 1.5.

In a further data set the test system is Leishmania amazonensis. In words: Antileishmanial activity against Leishmania amazonensis MHOM/BR/77/LTB0016 amastigotes infected in Balb/c mouse peritoneal macrophages after 72 hrs by hematological dye based light microscopic method. The class given is functional, organism-based. As to conditions: MHOM/BR/77/LTB0016, 72 h. In short, it runs like this:
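Resident BALB/c peritoneal macrophages plated at 1×10^6/mL in RPMI, 1 h at 37 °C in 5% CO2, non-adherent cells washed off. Infected with stationary-phase promastigotes at 3:1 parasite/macrophage for 4 h, free parasites washed off, compounds added for 72 h. Slides stained with hematological dye, infected cells and amastigotes counted in at least 100 macrophages per sample. IC50 by nonlinear regression. Three independent experiments.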
As for `CC1(Cc2ccccc2)CC(S(=O)(=O)c2ccc(F)cc2)=C(c2ccc(/C(N)=N/O)cc2)O1` (stereo not given), the IC50 (as a rule, the concentration at which inhibition is half-maximal) was determined as 7.9 µM.

For `CC1(Cc2ccccc2Br)CC(S(=O)(=O)c2ccc(F)cc2)=C(c2ccc(/C(N)=N/O)cc2)O1` (stereo not given), the midpoint of inhibition, the IC50, lay at 9.3 µM.

Molecule `CC1(Cc2ccccc2C(F)(F)F)CC(S(=O)(=O)c2ccc(F)cc2)=C(c2ccc(/C(N)=N/O)cc2)O1` (stereo not given) showed an IC50 of 10.2 µM.

Test system in a further data set: not listed separately
In words: Solubility of the compound in RPMI 1640 medium. The class given is physicochemical.
Conditions: not given
For `COc1ccc(CC2(C)CC(S(=O)(=O)c3ccc(F)cc3)=C(c3ccc(/C(N)=N/O)cc3)O2)cc1` (stereo not given), the solubility result was “Insoluble”.

In the case of `CC1(Cc2ccccc2)CC(S(=O)(=O)c2ccc(F)cc2)=C(c2cccc(/C(N)=N/O)c2)O1` (stereo not given), the solubility entry was “Insoluble”.

For another data set, the system named is Leishmania amazonensis. Nature of the data set: Antileishmanial activity against Leishmania amazonensis MHOM/BR/77/LTB0016 promastigotes after 72 hrs by resazurin dye based assay. The class given is functional, organism-based. To be noted: MHOM/BR/77/LTB0016, 72 h. In short, it runs like this:
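Promastigotes grown in Schneider's insect medium with 10% HIFCS, started at 1.0×10^6 cells/mL with or without a range of compound concentrations, 26 °C for 72 h. Viability read by resazurin. IC50 by logarithmic regression. Three independent experiments in triplicate, mean ± SD.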
Take `COc1cc(CC2(C)CC(S(=O)(=O)c3ccc(F)cc3)=C(c3ccc(/C(N)=N/O)cc3)O2)cc(OC)c1OC` (stereo not given): 45.6 µM corresponded to half-maximal inhibition (IC50).

Consider `CC1(Cc2ccc(-c3ccccc3)cc2)CC(S(=O)(=O)c2ccc(F)cc2)=C(c2ccc(/C(N)=N/O)cc2)O1` (stereo not given), for which the IC50 stood at 14.8 µM.

In turn, `CC1(Cc2ccccc2)CC(S(=O)(=O)c2ccc(F)cc2)=C(c2ccc(/C(N)=N/O)cc2)O1` (stereo not given) showed an IC50 of 5.4 µM.

In turn, `N/C(=N\O)c1ccc(C2=C(S(=O)(=O)c3ccc(F)cc3)CC3(CCCCC3)O2)cc1` showed an IC50 of 49.5 µM.

The molecule `COc1ccc(CC2(C)CC(S(=O)(=O)c3ccc(F)cc3)=C(c3ccc(/C(N)=N/O)cc3)O2)cc1` (stereo not given) gave an IC50 of 24 µM.

The molecule `Cc1ccc(CC2(C)CC(S(=O)(=O)c3ccc(F)cc3)=C(c3ccc(/C(N)=N/O)cc3)O2)cc1` (stereo not given) showed an IC50 of 23.2 µM.

`CC1(Cc2ccccc2Br)CC(S(=O)(=O)c2ccc(F)cc2)=C(c2ccc(/C(N)=N/O)cc2)O1` (stereo not given): the IC50 was 9.1 µM.

`CC1(Cc2cccc([N+](=O)[O-])c2)CC(S(=O)(=O)c2ccc(F)cc2)=C(c2ccc(/C(N)=N/O)cc2)O1` (stereo not given): the IC50 turned out to be 11.6 µM.

In turn, `CCC1(CC)CC(S(=O)(=O)c2ccc(F)cc2)=C(c2ccc(/C(N)=N/O)cc2)O1` came in with an IC50 of 30.2 µM.

In turn, `CC1(Cc2ccccc2C(F)(F)F)CC(S(=O)(=O)c2ccc(F)cc2)=C(c2ccc(/C(N)=N/O)cc2)O1` (stereo not given) returned an IC50 of 4.8 µM.

`CC1(Cc2ccccc2)CC(S(=O)(=O)c2ccc(F)cc2)=C(c2cccc(/C(N)=N/O)c2)O1` (stereo not given): the IC50 was found to be 74.7 µM.

As to `N=C(N)c1ccc(OCCCCCOc2ccc(C(=N)N)cc2)cc1` [PENTAMIDINE], half-maximal inhibition (IC50) was put at 5.7 µM.

Test system in the next data set: not listed separately
In words: Cytotoxicity against Balb/c mouse peritoneal macrophages assessed as reduction in cell viability after 72 hrs by resazurin assay. Type of data set: cell-based, Peritoneal macrophage.
Conditions: not given
In short, it runs like this:
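Peritoneal cells collected by lavage in RPMI 1640 with 10% HIFCS, 2 mM L-glutamine, 1 mM pyruvate, streptomycin and penicillin. Adjusted to 1.0×10^6 cells/mL, plated in triplicate, 1 h at 37 °C in 5% CO2, non-adherent cells washed off. […] Three independent experiments, mean ± SD.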
For orientation: Resazurin is reduced to fluorescent resorufin, in cell work by metabolically active cells.
As for `COc1cc(CC2(C)CC(S(=O)(=O)c3ccc(F)cc3)=C(c3ccc(/C(N)=N/O)cc3)O2)cc(OC)c1OC` (stereo not given), the CC50 (commonly the concentration at which the toxic effect on the cells reaches its halfway point) at 72 h was 92.3 µM.

As for `CC1(Cc2ccc(-c3ccccc3)cc2)CC(S(=O)(=O)c2ccc(F)cc2)=C(c2ccc(/C(N)=N/O)cc2)O1` (stereo not given), the CC50 at 72 h came out at 33.9 µM.

For the molecule `CC1(Cc2ccccc2)CC(S(=O)(=O)c2ccc(F)cc2)=C(c2ccc(/C(N)=N/O)cc2)O1` (stereo not given), the CC50 at 72 h worked out at 102 µM.

`N/C(=N\O)c1ccc(C2=C(S(=O)(=O)c3ccc(F)cc3)CC3(CCCCC3)O2)cc1`: the CC50 at 72 h worked out at 92.9 µM.

In the case of `COc1ccc(CC2(C)CC(S(=O)(=O)c3ccc(F)cc3)=C(c3ccc(/C(N)=N/O)cc3)O2)cc1` (stereo not given), the CC50 at 72 h is above 100 µM.

On to `Cc1ccc(CC2(C)CC(S(=O)(=O)c3ccc(F)cc3)=C(c3ccc(/C(N)=N/O)cc3)O2)cc1` (stereo not given), for which the CC50 at 72 h came out at 54.4 µM.

For `CC1(Cc2ccccc2Br)CC(S(=O)(=O)c2ccc(F)cc2)=C(c2ccc(/C(N)=N/O)cc2)O1` (stereo not given), the CC50 at 72 h was determined as 109 µM.

For the molecule `CC1(Cc2cccc([N+](=O)[O-])c2)CC(S(=O)(=O)c2ccc(F)cc2)=C(c2ccc(/C(N)=N/O)cc2)O1` (stereo not given), the CC50 at 72 h came out at 86.6 µM.

In the case of `CCC1(CC)CC(S(=O)(=O)c2ccc(F)cc2)=C(c2ccc(/C(N)=N/O)cc2)O1`, the CC50 at 72 h was 91.4 µM.

As for `CC1(Cc2ccccc2C(F)(F)F)CC(S(=O)(=O)c2ccc(F)cc2)=C(c2ccc(/C(N)=N/O)cc2)O1` (stereo not given), the CC50 at 72 h is 105 µM.

In the case of `CC1(Cc2ccccc2)CC(S(=O)(=O)c2ccc(F)cc2)=C(c2cccc(/C(N)=N/O)c2)O1` (stereo not given), the CC50 at 72 h is above 200 µM.
